Measurements as given in paper PMC9295256 (Journal of medicinal chemistry, 2021).
Entries after “also recorded” stand apart in the source; their conditions may differ. Like-named read-outs stand apart in the source and are kept apart here.

Legend:
[1] = format: in vitro ADME, mouse
[2] = biological target: human NEP (Homo sapiens, UniProt P08473); assay: Peptidase selectivity: neprilysin, fluorogenic substrate; format: biochemical; conditions: eight-point concentration–response up to 300 μM; substrate 10 μM
[3] = biological target: human ACE2 (Homo sapiens, UniProt Q9BYF1); assay: Peptidase selectivity: ACE2, fluorogenic substrate; format: biochemical; conditions: eight-point concentration–response up to 300 μM; substrate 10 μM
How it was run: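 Recombinant human ACE2 was tested in artificial CSF at 37 °C with a 10 min preincubation of enzyme and test compound (from 30–50 mM DMSO stocks). Mca-Ala-Pro-Lys(Dnp) (10 µM) started the reaction, and fluorescence (320 nm excitation, 405 nm emission) was followed continuously for 20 min; n = 4.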

[4] = biological target: Rat recombinant neurolysin (Rattus norvegicus, UniProt P42676); assay: Hydrolysis of endogenous substrates BK and NT by Nln, LC-MS/MS; format: biochemical; conditions: compound 10 or 30 μM, Nln 0.5 nM; for hydrolysis of BK by Nln, formation of BK-(1–5): BK 20 μM; for hydrolysis of NT by Nln, formation of NT-(1–10): NT 20 μM
How it was run: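 In-house recombinant rat Nln (0.5 nM) was preincubated 10 min at 37 °C with test compound (10 or 30 µM), then given bradykinin (20 µM) for a further 10 min at 37 °C. BK-(1–5) was quantified by LC–MS/MS (water/acetonitrile with 0.1% formic acid gradient, column 40 °C) as a peak-area ratio to internal standard; n = 3.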

[5] = Brain protein binding, rapid equilibrium dialysis; format: in vitro ADME; conditions: mouse, mouse brain homogenate (dilution factor D = 5)
How it was run: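 Mouse brain homogenate spiked to 500 ng/mL final (from a 10 µg/mL aqueous dilution of DMSO solution) was dialysed against DPBS across an 8 kDa cutoff membrane for 4 h at 37 °C with 250 rpm orbital shaking. Both chambers were sampled and quantified by LC–MS/MS. fu,d = receiver/donor, corrected to undiluted fu with D = 5. Done in triplicate.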

[6] = biological target: human TOP (Homo sapiens, UniProt P52888); assay: Peptidase selectivity: thimet oligopeptidase, fluorogenic substrate; format: biochemical; conditions: eight-point concentration–response up to 300 μM; substrate 15 μM
[7] = biological target: human angiotensin-converting enzyme (Homo sapiens, UniProt P12821); assay: Peptidase selectivity: ACE, fluorogenic substrate; format: biochemical; conditions: eight-point concentration–response up to 300 μM; substrate 10 μM
How it was run: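 Continuous fluorogenic assay with recombinant human ACE in artificial CSF at 37 °C. Test compound (from 30–50 mM DMSO stocks) was preincubated with enzyme for 10 min. The reaction was started with Mca-[…]Dnp)-OH (10 µM), and fluorescence (ex 320/em 405 nm) was read continuously for 20 min; n = 4.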

[8] = test system: co-culture of primary mouse astrocytes and immortalized mouse endothelial cells (bEnd3); format: in vitro ADME; conditions: ratio of Pe values
[9] = biological target: recombinant rat Nln (Rattus norvegicus, UniProt P42676); assay: Nln activation, continuous quenched fluorescence substrate; format: biochemical; conditions: for increase in potency over the least active hit / increase in potency over the most active hit: A50 ratio; for mean Amax of the two enantiomers: mean over L and D enantiomer
[10] = CD-1 (source of the primary astrocytes), mouse
[11] = 100% = normal enzyme turnover, mean of n = 4, 95% CI in parentheses

human ACE2, sequence (Q9BYF1 18-805): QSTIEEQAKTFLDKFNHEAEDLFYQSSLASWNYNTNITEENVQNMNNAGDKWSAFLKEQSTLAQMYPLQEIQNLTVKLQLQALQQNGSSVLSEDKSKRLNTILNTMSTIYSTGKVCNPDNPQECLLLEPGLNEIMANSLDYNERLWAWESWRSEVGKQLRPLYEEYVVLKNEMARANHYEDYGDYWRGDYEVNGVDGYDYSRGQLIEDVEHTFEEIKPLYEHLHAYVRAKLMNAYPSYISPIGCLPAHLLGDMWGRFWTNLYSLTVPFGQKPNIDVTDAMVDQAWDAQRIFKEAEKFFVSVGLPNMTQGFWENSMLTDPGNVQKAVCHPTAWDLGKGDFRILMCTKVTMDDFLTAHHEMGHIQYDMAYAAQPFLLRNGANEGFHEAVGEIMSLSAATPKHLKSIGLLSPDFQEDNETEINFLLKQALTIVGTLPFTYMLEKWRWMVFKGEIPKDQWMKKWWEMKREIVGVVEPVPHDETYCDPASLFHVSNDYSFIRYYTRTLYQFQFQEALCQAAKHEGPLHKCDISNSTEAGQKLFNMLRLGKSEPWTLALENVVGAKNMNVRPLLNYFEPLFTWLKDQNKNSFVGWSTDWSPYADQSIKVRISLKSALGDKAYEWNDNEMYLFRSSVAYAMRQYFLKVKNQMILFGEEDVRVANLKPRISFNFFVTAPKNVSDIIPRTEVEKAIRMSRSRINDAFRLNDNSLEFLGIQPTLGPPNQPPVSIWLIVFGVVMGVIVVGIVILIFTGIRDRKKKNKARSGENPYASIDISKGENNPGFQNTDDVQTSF
human angiotensin-converting enzyme, sequence (P12821 30-1306): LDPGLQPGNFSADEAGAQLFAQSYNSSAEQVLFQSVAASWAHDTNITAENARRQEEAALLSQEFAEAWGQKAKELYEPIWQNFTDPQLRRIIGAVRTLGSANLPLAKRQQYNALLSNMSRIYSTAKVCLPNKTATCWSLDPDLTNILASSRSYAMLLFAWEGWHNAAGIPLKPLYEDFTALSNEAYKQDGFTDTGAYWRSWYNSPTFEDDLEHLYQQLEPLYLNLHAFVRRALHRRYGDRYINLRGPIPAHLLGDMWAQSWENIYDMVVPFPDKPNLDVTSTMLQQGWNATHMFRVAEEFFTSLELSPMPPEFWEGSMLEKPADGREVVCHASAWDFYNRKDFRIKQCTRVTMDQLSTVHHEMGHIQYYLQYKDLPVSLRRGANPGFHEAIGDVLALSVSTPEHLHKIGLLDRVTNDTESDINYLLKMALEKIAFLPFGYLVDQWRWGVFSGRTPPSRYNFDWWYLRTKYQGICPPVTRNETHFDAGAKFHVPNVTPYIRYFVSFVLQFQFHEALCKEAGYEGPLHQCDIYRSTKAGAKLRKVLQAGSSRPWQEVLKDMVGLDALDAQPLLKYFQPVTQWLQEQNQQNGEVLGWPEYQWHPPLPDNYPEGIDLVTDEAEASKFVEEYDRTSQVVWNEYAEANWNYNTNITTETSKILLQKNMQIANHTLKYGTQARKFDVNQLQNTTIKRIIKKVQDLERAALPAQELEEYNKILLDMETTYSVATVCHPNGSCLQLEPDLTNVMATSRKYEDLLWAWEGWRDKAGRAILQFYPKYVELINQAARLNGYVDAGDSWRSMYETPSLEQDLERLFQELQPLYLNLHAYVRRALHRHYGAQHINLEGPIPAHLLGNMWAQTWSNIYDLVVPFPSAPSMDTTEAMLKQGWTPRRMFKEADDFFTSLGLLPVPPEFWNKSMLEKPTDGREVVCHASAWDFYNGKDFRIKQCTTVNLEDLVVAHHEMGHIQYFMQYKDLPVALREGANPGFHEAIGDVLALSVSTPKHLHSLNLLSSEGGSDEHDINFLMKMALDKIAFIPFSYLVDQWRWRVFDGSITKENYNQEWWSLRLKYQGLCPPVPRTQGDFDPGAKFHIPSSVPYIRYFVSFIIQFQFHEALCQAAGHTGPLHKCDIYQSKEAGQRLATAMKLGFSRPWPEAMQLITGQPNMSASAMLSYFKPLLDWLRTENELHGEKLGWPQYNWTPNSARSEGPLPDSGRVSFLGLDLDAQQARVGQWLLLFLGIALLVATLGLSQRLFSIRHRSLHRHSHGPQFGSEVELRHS
human NEP, sequence (P08473 whole entry): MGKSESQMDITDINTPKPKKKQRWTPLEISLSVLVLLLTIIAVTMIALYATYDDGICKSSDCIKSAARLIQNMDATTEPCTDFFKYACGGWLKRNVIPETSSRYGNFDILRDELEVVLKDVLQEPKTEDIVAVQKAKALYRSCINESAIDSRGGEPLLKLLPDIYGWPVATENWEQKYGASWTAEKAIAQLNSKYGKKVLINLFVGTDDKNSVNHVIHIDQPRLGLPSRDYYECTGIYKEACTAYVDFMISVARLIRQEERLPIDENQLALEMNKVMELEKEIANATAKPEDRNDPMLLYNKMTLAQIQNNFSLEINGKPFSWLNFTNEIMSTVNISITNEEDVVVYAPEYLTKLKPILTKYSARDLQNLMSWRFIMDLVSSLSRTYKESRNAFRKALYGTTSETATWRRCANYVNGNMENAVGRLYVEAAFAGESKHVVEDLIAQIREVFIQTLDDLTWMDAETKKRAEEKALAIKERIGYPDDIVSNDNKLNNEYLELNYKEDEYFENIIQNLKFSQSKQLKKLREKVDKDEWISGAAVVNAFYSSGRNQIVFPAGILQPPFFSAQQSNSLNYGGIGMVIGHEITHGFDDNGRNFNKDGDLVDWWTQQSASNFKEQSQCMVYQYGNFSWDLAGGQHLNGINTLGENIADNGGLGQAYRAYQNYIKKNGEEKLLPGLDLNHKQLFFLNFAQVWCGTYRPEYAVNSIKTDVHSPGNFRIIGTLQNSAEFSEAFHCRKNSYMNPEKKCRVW
human TOP, sequence (P52888 whole entry): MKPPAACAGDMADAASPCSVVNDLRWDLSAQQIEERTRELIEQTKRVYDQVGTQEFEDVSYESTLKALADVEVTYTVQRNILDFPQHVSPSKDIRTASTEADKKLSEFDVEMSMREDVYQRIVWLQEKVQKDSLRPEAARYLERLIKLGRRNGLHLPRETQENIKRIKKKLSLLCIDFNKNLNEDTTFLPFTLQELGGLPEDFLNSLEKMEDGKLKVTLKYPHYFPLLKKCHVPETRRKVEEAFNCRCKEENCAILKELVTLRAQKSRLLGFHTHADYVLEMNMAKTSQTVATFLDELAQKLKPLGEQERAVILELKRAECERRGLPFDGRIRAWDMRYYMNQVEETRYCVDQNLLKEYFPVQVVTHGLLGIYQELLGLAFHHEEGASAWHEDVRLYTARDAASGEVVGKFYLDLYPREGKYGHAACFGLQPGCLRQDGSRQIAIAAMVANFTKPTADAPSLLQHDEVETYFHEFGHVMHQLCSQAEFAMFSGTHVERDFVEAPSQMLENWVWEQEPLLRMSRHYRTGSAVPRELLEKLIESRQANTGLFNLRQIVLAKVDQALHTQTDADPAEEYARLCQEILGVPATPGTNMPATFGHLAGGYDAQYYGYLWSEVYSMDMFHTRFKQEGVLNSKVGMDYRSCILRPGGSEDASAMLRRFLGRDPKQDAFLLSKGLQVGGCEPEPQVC
Rat recombinant neurolysin, sequence (P42676 38-704): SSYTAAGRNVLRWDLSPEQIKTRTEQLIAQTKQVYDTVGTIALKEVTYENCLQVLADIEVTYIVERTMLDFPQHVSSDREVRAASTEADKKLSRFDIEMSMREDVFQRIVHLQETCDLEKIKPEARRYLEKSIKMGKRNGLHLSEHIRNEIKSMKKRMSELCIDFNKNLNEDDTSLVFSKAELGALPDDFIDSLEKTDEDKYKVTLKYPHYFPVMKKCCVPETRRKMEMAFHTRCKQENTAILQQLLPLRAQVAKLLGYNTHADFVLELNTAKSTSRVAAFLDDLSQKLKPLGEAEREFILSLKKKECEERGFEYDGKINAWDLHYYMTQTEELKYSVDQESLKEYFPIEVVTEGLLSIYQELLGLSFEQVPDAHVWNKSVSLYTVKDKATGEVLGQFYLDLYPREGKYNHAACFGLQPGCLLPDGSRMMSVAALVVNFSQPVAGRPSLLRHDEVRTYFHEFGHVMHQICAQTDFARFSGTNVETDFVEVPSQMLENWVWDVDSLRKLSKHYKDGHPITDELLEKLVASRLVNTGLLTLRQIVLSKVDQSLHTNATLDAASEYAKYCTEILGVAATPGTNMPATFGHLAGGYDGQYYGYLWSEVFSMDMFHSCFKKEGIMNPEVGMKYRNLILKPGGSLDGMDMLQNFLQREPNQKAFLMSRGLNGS
recombinant rat Nln, sequence (P42676 38-704): as above

Compound: N[C@@H](Cc1c[nH]cn1)C(=O)N[C@@H](Cc1c[nH]c2ccccc12)C(=O)O [Compound 4, His–Trp]
- Papp A→B at 120 min, 10 μg/mL ([1]; CD-1, mouse): 5.33 ×10⁻⁶ cm/s

Compound: N[C@@H](Cc1c[nH]cn1)C(=O)NCCc1c[nH]c2ccccc12 [Compound 9d, (S)-N-(2-(1H-Indol-3-yl)ethyl)-2-amino-3-(1H-imidazol-4-yl)-propanamide]
- effect on catalytic activity of NEP [2]: None of the three compounds showed appreciable inhibition
- effect on catalytic activity of ACE2 [3]: inhibition of ACE2 at high concentrations
- hydrolysis of BK by Nln, formation of BK-(1–5) [4]: enhanced hydrolysis of BK
- hydrolysis of NT by Nln, formation of NT-(1–10) [4]: hydrolysis of NT by Nln was also enhanced
- fraction unbound at 4 h, 500 ng/mL [5]: 0.14 ± 0.012
- effect on catalytic activity of TOP [6]: only exhibited inhibition at concentrations approaching 300 μM
- effect on catalytic activity of ACE [7]: inhibition of ACE at high concentration
- Papp A→B at 120 min, 10 μg/mL [1, 10]: 17.8 ×10⁻⁶ cm/s
- increase in BBB permeability / brain penetration over hit compounds 1 and 4 [8]: 4–5 fold

Compound: N[C@H](Cc1c[nH]cn1)C(=O)NCCc1ccc2ccccc2c1 [Compound 9g, (R)-2-Amino-3-(1H-imidazol-4-yl)-N-(2-(naphthalen-2-yl)ethyl)-propanamide]
- Amax, maximum % activation achieved (95% CI) [9]: 339.8 (325.4 to 355.4) %

Compound: N[C@@H](Cc1c[nH]cn1)C(=O)NCc1ccc2ccccc2c1 [Compound 10a, (S)-2-Amino-3-(1H-imidazol-4-yl)-N-(naphthalen-2-ylmethyl)-propanamide]
- Amax, maximum % activation achieved (95% CI) [9, 11]: 210.9 (191.7 to 231.9) %

Compound: N[C@H](Cc1c[nH]cn1)C(=O)NCc1ccc2ccccc2c1 [Compound 10b, (R)-2-Amino-3-(1H-imidazol-4-yl)-N-(naphthalen-2-ylmethyl)-propanamide]
- Amax, maximum % activation achieved (95% CI) [9, 11]: 197.5 (184.9 to 214.8) %

Compound: N[C@@H](Cc1c[nH]cn1)C(=O)NCc1cccc2ccccc12 [Compound 10c, (S)-2-Amino-3-(1H-imidazol-4-yl)-N-(naphthalen-1-ylmethyl)-propanamide]
- effect on catalytic activity of NEP [2]: None of the three compounds showed appreciable inhibition
- effect on catalytic activity of ACE2 [3]: no inhibition up to 300 μM
- hydrolysis of BK by Nln, formation of BK-(1–5) [4]: enhanced hydrolysis of BK
- hydrolysis of NT by Nln, formation of NT-(1–10) [4]: hydrolysis of NT by Nln was also enhanced
- effect on catalytic activity of TOP [6]: No appreciable inhibition
- effect on catalytic activity of ACE [7]: no inhibition at the maximum concentration tested
- Amax, maximum % activation achieved (95% CI) [9, 11]: 264 (256.3 to 272.6) %
- increase in potency over the least active hit [9]: > 30 fold
- increase in potency over the most active hit [9]: > 10 fold
- increase in BBB permeability / brain penetration over hit compounds 1 and 4 [8]: 4–5 fold

Compound: N[C@H](Cc1c[nH]cn1)C(=O)NCc1cccc2ccccc12 [Compound 10d, (R)-2-Amino-3-(1H-imidazol-4-yl)-N-(naphthalen-1-ylmethyl)-propanamide]
- Amax, maximum % activation achieved (95% CI) [9, 11]: 343 (325.2 to 363.5) %

Compound: N[C@@H](Cc1c[nH]cn1)C(=O)Nc1cccc2cccnc12 [Compound 11a, (S)-2-Amino-3-(1H-imidazol-4-yl)-N-(quinolin-8-yl)propanamide]
- effect on catalytic activity of NEP [2]: None of the three compounds showed appreciable inhibition
- effect on catalytic activity of ACE2 [3]: inhibition of ACE2 at high concentrations
- hydrolysis of BK by Nln, formation of BK-(1–5) [4]: enhanced hydrolysis of BK
- hydrolysis of NT by Nln, formation of NT-(1–10) [4]: hydrolysis of NT by Nln was also enhanced
- fraction unbound at 4 h, 500 ng/mL [5]: 0.062 ± 0.011
- effect on catalytic activity of TOP [6]: No appreciable inhibition
- effect on catalytic activity of ACE [7]: inhibition of ACE at high concentration
- Amax, maximum % activation achieved (95% CI) [9, 11]: 281.2 (266.7 to 297.1) %
- increase in potency over the least active hit [9]: > 30 fold
- increase in potency over the most active hit [9]: > 10 fold
- mean Amax of the two enantiomers [9]: 285%
- Papp A→B at 120 min, 10 μg/mL [1, 10]: 19 ×10⁻⁶ cm/s
- increase in BBB permeability / brain penetration over hit compounds 1 and 4 [8]: 4–5 fold

Compound: N[C@H](Cc1c[nH]cn1)C(=O)Nc1cccc2cccnc12 [Compound 11b, (R)-2-Amino-3-(1H-imidazol-4-yl)-N-(quinolin-8-yl)propanamide]
- Amax, maximum % activation achieved (95% CI) [9, 11]: 288.3 (274.3 to 303.3) %
- mean Amax of the two enantiomers [9]: 285%

Compound: (S)-tert-Butyl(1-((2-(1H-indol-3-yl)ethyl)amino)-3-(1H-imidazol-4-yl)-1-oxopropan-2-yl)carbamate [Compound 9b]
- Nln activation, result in words [9]: ameliorates activity
- Amax, maximum % activation achieved (95% CI) [9, 11]: Inactive
- A50, half maximal activation concentration (95% CI) ([9]; recombinant rat Nln, QFS […] μM, 37 °C, mean of n = 4, 95% CI in parentheses): Inactive

Compound: N-(2-(1H-Indol-3-yl)ethyl)-3-(1H-imidazol-4-yl)propanamide [Compound 9c]
- A50, half maximal activation concentration (95% CI) [9]: Inactive
- Amax, maximum % activation achieved (95% CI) [9]: Inactive
- Nln activation, result in words [9]: complete amelioration of activity; also recorded: ameliorates activity
